# Assay results collected from several papers.
# Protocols differ between the studies behind these lines.
# Target: Casein kinase I isoform gamma-1 (CSNK1G1, Homo sapiens, UniProt Q9HCP0)
SMILES,assay,setting,measurement,result
O=c1[nH]c2ccccc2n1C1CCN(Cc2ccc(-c3[nH]c4cc5ncnc5cc4nc3-c3ccccc3)cc2)CC1,cell-free assay,0.5 µM,remaining signal,99.3%
C#Cc1n[nH]c2c(-c3cn(C(C)c4ccccn4)c(=O)[nH]c3=O)cc(F)cc12 (stereo not drawn),"enzyme activity, inhibitor",1 µM,inhibition,5.4%
N#CC1(c2ccccn2)CCN(Cc2cc(C(=O)O)c(=O)n3ccccc23)CC1,"cell-free assay, competition with immobilised ligand",1 µM,remaining binding,100%
CC(C)(C)c1cc(C=C(C#N)C#N)cc(Br)c1O,"enzyme activity, inhibitor",0.5 µM,remaining activity,106%
C#Cc1n[nH]c2c(-c3cn([C@@H](C)c4ccccc4)c(=O)[nH]c3=O)cc(F)cc12,"enzyme activity, inhibitor",0.1 µM,inhibition,6.6%
Cc1nn(C)cc1-c1nc2c(N3CCN(Cc4ccc(Cl)cc4)CC3)c(Cl)cnc2[nH]1,"binding, competition with immobilised ligand",1 µM,remaining binding,100%
COc1cc(Nc2ncc(F)c(Nc3ccc4c(n3)NC(=O)C(C)(C)O4)n2)cc(OC)c1OC,"binding, competition with immobilised ligand",10 µM,inhibition,0%
Nc1ncc(-c2nc(N3CCOCC3)nc(N3CCOCC3)n2)c(C(F)F)n1,"binding, competition with immobilised ligand",10 µM,remaining binding,79%
Cn1cc(-c2cc(F)cc(N3CCn4c(cc5c4CCCC5)C3=O)c2CO)cc(Nc2ccc(N3CCN(C4COC4)CC3)cn2)c1=O,"enzyme activity, inhibitor",0.1 µM,inhibition,1%
COc1ncccc1-c1cnn2ccc(N3CCN(C(=O)OC(C)C)CC3)nc12,"binding, competition with immobilised ligand",1 µM,remaining binding,77%
Cn1cncc1[C@@](O)(COc1ccc(C#N)cc1-c1ccc(OC(F)(F)F)cc1)c1ccc(C#N)cc1,"cell-free assay, competition with immobilised ligand",1 µM,remaining binding,91%
Cn1cc(-c2cccc(N3CCc4c(sc5c4CC(C)(C)C5)C3=O)c2CO)cc(Nc2ccncn2)c1=O,"enzyme activity, inhibitor",1 µM,inhibition,5%
